Legend:
TGF-beta receptor type-1 [1] = molecular target: T1, TGF-beta receptor type-1 (Homo sapiens, UniProt P36897); assay: Binding affinity to human TGFBR1
T1 sequence (P36897 whole entry): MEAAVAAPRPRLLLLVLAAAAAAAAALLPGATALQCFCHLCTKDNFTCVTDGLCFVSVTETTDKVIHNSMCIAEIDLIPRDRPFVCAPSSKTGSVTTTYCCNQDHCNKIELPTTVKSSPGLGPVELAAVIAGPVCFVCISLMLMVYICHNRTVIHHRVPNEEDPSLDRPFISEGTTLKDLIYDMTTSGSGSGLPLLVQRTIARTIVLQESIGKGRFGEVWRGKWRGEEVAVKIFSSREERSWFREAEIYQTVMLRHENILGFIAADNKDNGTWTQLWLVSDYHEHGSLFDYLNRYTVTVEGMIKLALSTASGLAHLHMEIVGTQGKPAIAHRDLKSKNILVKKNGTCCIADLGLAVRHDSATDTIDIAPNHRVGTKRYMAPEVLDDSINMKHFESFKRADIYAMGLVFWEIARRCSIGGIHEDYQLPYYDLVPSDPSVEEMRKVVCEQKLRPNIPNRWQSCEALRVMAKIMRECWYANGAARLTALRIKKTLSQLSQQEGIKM

[2] = molecular target: Mitogen-activated protein kinase 14 (Homo sapiens, UniProt Q16539); assay: Inhibition of p38alpha
TGF-beta receptor type-1 [3] = molecular target: T1, TGF-beta receptor type-1; assay: Inhibition of TGFBR1 transfected in human HepG2 cells after 24 hrs by plasminogen activator inhibitor-luciferase reporter gene assay; format: cell-based
[4] = Half life in iv dosed Sprague-Dawley rat; format: ADME, organism-based; conditions: in vivo
Procedure, shortened: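 Half-life was measured in fasted male Sprague–Dawley rats and is the mean of 4 iv experiments. Depending on the compound, the vehicle was 20% captisol or NMP/H₂O (1/1).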

[5] = Bioavailability in iv and po dosed Sprague-Dawley rat; format: ADME, organism-based; conditions: in vivo
Procedure, shortened: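 Fasted male Sprague–Dawley rats were dosed iv and po. […] Depending on the compound, the vehicle was 20% captisol or NMP/H₂O (1/1).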

Mitogen-activated protein kinase 14, sequence (Q16539 whole entry): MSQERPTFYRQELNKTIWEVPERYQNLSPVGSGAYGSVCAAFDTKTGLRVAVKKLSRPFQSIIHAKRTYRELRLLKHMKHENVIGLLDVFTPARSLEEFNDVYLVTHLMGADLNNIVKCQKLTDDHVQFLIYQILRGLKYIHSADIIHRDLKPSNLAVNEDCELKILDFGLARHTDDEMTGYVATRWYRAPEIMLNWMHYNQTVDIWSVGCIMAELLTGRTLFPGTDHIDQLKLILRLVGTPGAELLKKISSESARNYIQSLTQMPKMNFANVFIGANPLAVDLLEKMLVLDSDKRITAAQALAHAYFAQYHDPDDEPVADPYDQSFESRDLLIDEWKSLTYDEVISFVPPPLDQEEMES

CC(=O)N1CCN(c2nc(-c3ccc(F)c(C)n3)c(-c3ccc4ncnn4c3)[nH]2)CC1
Ki (TGF-beta receptor type-1 [1]): 15.2 nM
EC50 [2]: 14200 nM
EC50 (TGF-beta receptor type-1 [3]): 1220 nM

COCC(=O)Nc1nc(-c2ccc(F)c(C)n2)c(-c2ccc3nccnc3c2)[nH]1
Ki (TGF-beta receptor type-1 [1]): 7.2 nM
EC50 [2]: 15000 nM
EC50 (TGF-beta receptor type-1 [3]): 61 nM

Cc1nc(-c2nc(N3CCCCC3)[nH]c2-c2ccc3ncnn3c2)ccc1F
Ki (TGF-beta receptor type-1 [1]): 53.2 nM

Cc1nc(-c2nc(NC(=O)C(C)C)[nH]c2-c2ccc3nccnc3c2)ccc1F
Ki (TGF-beta receptor type-1 [1]): > 28000 nM

CC(=O)Nc1nc(-c2ccc(F)c(C)n2)c(-c2ccc3nccnc3c2)[nH]1
half-life [4]: 7.8 h
EC50 [2]: 14800 nM
bioavailability [5]: 66%
EC50 (TGF-beta receptor type-1 [3]): 180 nM

Cc1nc(-c2nc(N3CCN(S(C)(=O)=O)CC3)[nH]c2-c2ccc3ncnn3c2)ccc1F
Ki (TGF-beta receptor type-1 [1]): 3 nM
EC50 [2]: 41200 nM
EC50 (TGF-beta receptor type-1 [3]): 414 nM

COCCC(=O)Nc1nc(-c2ccc(F)c(C)n2)c(-c2ccc3nccnc3c2)[nH]1
Ki (TGF-beta receptor type-1 [1]): 19 nM
half-life [4]: 13.2 h
EC50 [2]: 14800 nM
bioavailability [5]: 41%
EC50 (TGF-beta receptor type-1 [3]): 148 nM

Cc1cccc(-c2nc(N)sc2-c2ccc3nccnc3c2)n1
Ki (TGF-beta receptor type-1 [1]): 0.33 nM
half-life [4]: 7.4 h
EC50 [2]: 22000 nM
bioavailability [5]: 87%
EC50 (TGF-beta receptor type-1 [3]): 80 nM

CC(=O)Nc1nc(-c2cccc(C)n2)c(-c2ccc3ncnn3c2)[nH]1
Ki (TGF-beta receptor type-1 [1]): 2.95 nM
half-life [4]: 7.1 h
EC50 [2]: 57800 nM
bioavailability [5]: 100%
EC50 (TGF-beta receptor type-1 [3]): 165 nM

CC(=O)Nc1nc(-c2ccc(F)c(C)n2)c(-c2ccc3ncnn3c2)[nH]1
Ki (TGF-beta receptor type-1 [1]): 2.07 nM
EC50 [2]: 28100 nM
EC50 (TGF-beta receptor type-1 [3]): 111 nM

Cc1nc(-c2nc(N3CCOCC3)[nH]c2-c2ccc3ncnn3c2)ccc1F
Ki (TGF-beta receptor type-1 [1]): 15 nM
half-life [4]: 0.4 h
EC50 [2]: 46300 nM
bioavailability [5]: 25%
EC50 (TGF-beta receptor type-1 [3]): 513 nM

Cc1nc(-c2nc(N3CCN(C)CC3)[nH]c2-c2ccc3ncnn3c2)ccc1F
Ki (TGF-beta receptor type-1 [1]): 16.4 nM
EC50 [2]: 10900 nM
EC50 (TGF-beta receptor type-1 [3]): 344 nM

CCC(=O)Nc1nc(-c2ccc(F)c(C)n2)c(-c2ccc3nccnc3c2)[nH]1
Ki (TGF-beta receptor type-1 [1]): 8.8 nM
EC50 [2]: 13500 nM
EC50 (TGF-beta receptor type-1 [3]): 156 nM

Cc1nc(-c2nc(N)[nH]c2-c2ccc3nccnc3c2)ccc1F
Ki (TGF-beta receptor type-1 [1]): 0.7 nM
half-life [4]: 0.6 h
IC50 [2]: 12500 nM
bioavailability [5]: 28%
IC50 (TGF-beta receptor type-1 [3]): 33.5 nM

Reference: ChEMBL document CHEMBL1143371, “2-Aminoimidazoles inhibitors of TGF-beta receptor 1” (Bioorg Med Chem Lett, 2009)
